Values after ≈ are worked out from the molar mass of the structure shown. Values joined by “and” are separate entries in the source; they are usually repeats but may differ in a detail not shown here. Identical values can stand only once.

This is an account of results in paper PMC4674087 (ChemMedChem, 2015).

Series [1] deals with mitochondrial permeability transition pore (mtPTP). Put plainly: Calcium retention capacity. In kind it is biochemical, mouse. The following applies: for CRC/CRC0: at 1.56 µM, average ±SEM, n≥3.
Series [2] shares this test system. Kind of series: Mitochondrial swelling assay. It counts as biochemical, mouse. The conditions noted are these: for EC50: read-out: mitochondrial swelling EC50, isolated mouse liver mitochondria.
The nature of series [3]: HeLa cell viability assay. It counts as cell-based, human. The following applies: human, HeLa cells, with verapamil (20 µM) or CsH (2 µg/mL). In a few lines:
(§1)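 HeLa cells are grown in DMEM with 10% FBS at 37 °C and 5% CO2, seeded at 1×10^4 per well, and left to adhere for 6 h. They are then exposed for 24 h to a range of test compound concentrations or 1% DMSO vehicle, with 20 µM verapamil or 2 µg/mL CsH present. Relative viable cell number is read with the CellTiter 96 Aqueous One kit.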

Series [4] deals with human norepinephrine transporter (NET) (Homo sapiens, UniProt P23975). Kind of series: Eurofins LeadProfilingScreen panel. It counts as binding. The conditions noted are these: read-out: inhibition of human norepinephrine transporter (NET).
The next series is described as follows: Plasma stability, human. It counts as in vitro ADME.
The nature of the next series: Plasma stability, mouse. It counts as in vitro ADME.
The subject of series [5] is other 66 targets in the panel (GPCRs, ion channels, transporters). Kind of series: Eurofins LeadProfilingScreen panel, remaining targets. In kind it is binding. The following applies: 10 µM.
Series [6] in a line: Plasma protein binding, human. In kind it is in vitro ADME.
Series [7] can be described thus: Plasma protein binding, mouse. It counts as in vitro ADME.
Series [8] deals with exon 9 col6a1 morphant zebrafish. Kind of series: Zebrafish ColVI myopathy model, muscle birefringence. The conditions noted are these: 48 hpf; 5 and 10 µM in fish water, added at 21 hpf; ANOVA p < 0.05. It counts as in vivo.
Series [9] concerns HeLa cells. Put plainly: HeLa cell viability assay. The following applies: 24 h, CsH or verapamil present. It counts as cell-based, human. In a few lines:
as §1

In the next series the test system is human mtPTP. Kind of series: CRC of HeLa cells. In kind it is cell-based.
A further series has as its target T1, adenosine A3 (Homo sapiens, UniProt P0DMS8).
T1 sequence (P0DMS8 1-318): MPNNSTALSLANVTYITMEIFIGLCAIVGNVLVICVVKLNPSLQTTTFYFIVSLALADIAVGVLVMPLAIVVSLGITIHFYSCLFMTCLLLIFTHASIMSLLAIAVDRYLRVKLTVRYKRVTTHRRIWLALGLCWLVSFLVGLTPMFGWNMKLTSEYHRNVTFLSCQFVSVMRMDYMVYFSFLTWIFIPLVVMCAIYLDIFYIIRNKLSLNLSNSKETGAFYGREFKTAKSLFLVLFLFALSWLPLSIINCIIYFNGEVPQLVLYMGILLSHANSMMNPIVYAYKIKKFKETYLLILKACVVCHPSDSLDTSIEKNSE
Kind of series: Eurofins LeadProfilingScreen panel. It counts as binding. The following applies: read-out: inhibition of adenosine A3.

Series [10] deals with isolated mouse liver mitochondria. Put plainly: Oxygen consumption of isolated mouse liver mitochondria. In kind it is biochemical.
For series [11], the system named is HeLa cells. Kind of series: Oxygen consumption of HeLa cells. In kind it is cell-based, human. The following applies: CsH present. In a few lines: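 HeLa monolayers are seeded at 3×10^4 per well in DMEM and cultured for 24 h. Medium is replaced by serum- and antibiotic-free unbuffered DMEM (pH 7.4) containing 2 µg/mL CsH or 20 µM verapamil. Oxygen consumption is measured on a Seahorse XF24 with sequential additions, and protein per well is quantified by BCA afterwards. Results are mean ± SD of a representative experiment, repeated four times.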

The nature of series [12]: Microsomal stability, mouse liver microsomes. In kind it is in vitro ADME. On the technique in general: Liver microsomes are vesicles of endoplasmic reticulum, rich in cytochrome P450 enzymes.
For series [13], the system named is exon 9 col6a1 morphant zebrafish. Kind of series: Zebrafish ColVI myopathy model, motor activity. It counts as in vivo. The conditions noted are these: 5 and 10 µM in fish water, added at 21 hpf.
Series [14] relates to mitochondrial permeability transition pore (mtPTP). Put plainly: Chemical activation of mtPTP. In kind it is biochemical, mouse. The following applies: 1.56 µM; 10 µM Ca2+ plus PhAsO, diamide, Cu(OP)2 or NEM.
Series [15] is described as follows: Microsomal stability, human liver microsomes. It counts as in vitro ADME.
Another series in a line: Aqueous solubility. It counts as physicochemical. The conditions noted are these: PBS.
Setting [16] is: isolated mouse liver mitochondria.

Chain of human norepinephrine transporter (NET) (P23975 whole entry): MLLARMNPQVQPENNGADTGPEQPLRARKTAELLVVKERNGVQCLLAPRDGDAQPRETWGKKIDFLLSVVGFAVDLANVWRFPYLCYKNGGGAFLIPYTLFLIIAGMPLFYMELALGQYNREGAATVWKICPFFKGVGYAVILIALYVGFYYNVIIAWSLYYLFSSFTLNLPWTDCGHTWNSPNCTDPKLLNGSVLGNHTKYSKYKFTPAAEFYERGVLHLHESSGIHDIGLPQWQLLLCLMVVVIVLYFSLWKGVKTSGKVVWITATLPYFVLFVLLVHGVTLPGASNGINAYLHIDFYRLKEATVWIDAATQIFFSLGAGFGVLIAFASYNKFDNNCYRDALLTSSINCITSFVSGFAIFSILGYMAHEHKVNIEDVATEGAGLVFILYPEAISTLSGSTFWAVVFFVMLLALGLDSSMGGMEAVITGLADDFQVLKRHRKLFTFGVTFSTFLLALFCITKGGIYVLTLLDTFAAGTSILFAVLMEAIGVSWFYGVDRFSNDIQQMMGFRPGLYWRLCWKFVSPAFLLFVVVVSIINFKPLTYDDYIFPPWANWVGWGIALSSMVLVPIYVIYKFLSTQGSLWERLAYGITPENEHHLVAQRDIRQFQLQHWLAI

In the case of `COc1cc(NC(=O)c2cc(-c3cccc(O)c3)on2)cc(OC)c1OC` [Compound 1, 5-(3-hydroxyphenyl)-N-(3,4,5-trimethoxyphenyl)isoxazole-3-carboxamide], the CRC/CRC0 in series [1] (setting [16]) is 1.18 −0.06.

By EC50 is commonly meant the concentration giving half of the maximal effect. By CC50 is commonly meant the concentration that lowers cell viability or growth by half. Higher therefore signals lower toxicity to the cells. Regarding `COc1ccc(-c2cc(C(=O)Nc3cc(Cl)ccc3C)no2)cc1O` [Compound 46, N-(5-Chloro-2-methylphenyl)-5-(3-hydroxy-4-methoxyphenyl)isoxazole-3-carboxamide], the EC50 in [2] stood at 0.0076 nM. This compound also gave a CC50 at 24 h in series [3] above 50 µM. Also, the CRC/CRC0 in [1] (setting [16]) came to 10.02±0.34.

On to `COc1ccc(-c2cc(C(=O)Nc3cc(Cl)cnc3C)no2)cc1O` [Compound 54, N-(5-Chloro-2-methylpyridin-3-yl)-5-(3-hydroxy-4-methoxyphenyl)isoxazole-3-carboxamide], for which the EC50 in series [2] amounted to 10 nM. In addition, the CC50 at 24 h in [3] was above 50 µM. Also, in series [1] (setting [16]), the CRC/CRC0 was 10.10±1.14 and 10.1 −1.1.

As usually defined, the inhibition is the relative decrease from the control value, in per cent. The half-life is the time in which the quantity being followed falls by half. A higher half-life goes with slow loss. Broadly, the fraction unbound is free concentration divided by total concentration. Read a high fraction unbound as much free substance. As usually defined, the microsomal CLint is the capacity of the preparation to metabolise the compound, expressed as a volume cleared per time. By Aqueous solubility is commonly meant how much of the substance goes into solution per volume. Read a low Aqueous solubility as a poorly soluble substance. The solubility is the dissolved amount per volume that the medium holds. Consider `Cc1c(Cl)cccc1NC(=O)c1cc(-c2ccc(F)c(O)c2)on1` [Compound 60, N-(3-Chloro-2-methylphenyl)-5-(4-fluoro-3-hydroxyphenyl)isoxazole-3-carboxamide], for which, in series [2] (1.56 µM compound), the “mtPTP opening (swelling) induced by 50 µM Ca2+ load” value was “abolished”. Besides, the inhibition at 10 µM in [4] came out at 79%; at adenosine A3, 51%. In addition, the half-life is above 120 min in “Plasma stability, human”; below 30 min in “Plasma stability, mouse”; below 15 min in series [12]; above 60 min in [15]. In addition, the “inhibition of the other 66 targets in the panel” value in series [5] is at most 43%. Moreover, the free fraction (fraction unbound) is 0.11 in [6] and below 0.01 in series [7]. Also, the recovery in series [6] worked out at 76%; in series [7], 0%. Moreover, in series [8], the “muscle birefringence (structural muscle defects)” value is given as “significant recovery of muscle defects”. Besides, the “concentration up to which not cytotoxic” value with HeLa cells [9] is on record as 12.50 µM. In series [3], this compound gave a CC50 at 24 h of 39.5 ± 4.65 µM. Further, the “CRC after treatment of intact HeLa cells, wash, then permeabilization” value in the series with human mtPTP (1.56 µM, 30 min) is listed as “effective following treatment of intact human cells”. In addition, in the series with human mtPTP (increasing concentrations of 60), the “CRC ratios of permeabilized HeLa cells” value was “increased CRC ratios”. The “respiratory control ratios, FCCP-stimulated and oligomycin-insensitive respiration” value in series [10] is reported as “No statistically significant differences”. Besides, the “Ca2+ load required for mtPTP opening” value in [1] (1.56 µM compound, 20 µM Ca2+ pulses, solvent control 80) is on record as ~ 960 nmol (mg protein)^−1. Besides, in [1] (setting [16]), the CRC/CRC0 was 12.14±0.55 and 12.1 −0.6. Also, the “compound-to-solvent CRC ratio reached on augmenting the concentration” value in [1] (concentration-response, Figure 4D trace a) is listed as 15. Moreover, the “maximum CRC ratio relative to CsA-treated mitochondria” value in [1] (setting [16]) is on record as ~ 3 fold. Further, the “effect on CRC in combination with 2 µM CsA” value in [1] (various concentrations of 60 plus 2 µM CsA) is “synergistic”. In addition, the “FCCP-stimulated and oligomycin-insensitive respiration” value in the series with HeLa cells [11] is reported as “No statistically significant differences”. Further, the results for the microsomal CLint in series [12] and in series [15] were above 462 µL/min/mg and below 116 µL/min/mg, respectively. Moreover, the “motor function (spontaneous coiling events, touch-evoked response)” value in series [13] is on record as “dramatic improvement in motor function”. The “mtPTP transition from closed to open after chemical activators” value in [14] is reported as “prevented”. In addition, the Aqueous solubility in the series “Aqueous solubility” (pH 7.4) is recorded as 16.1 µM. Besides, the solubility in the series “Aqueous solubility” (pH 7.4, aqueous buffer, Aqueous solubility) was determined as 16 µM (≈ 5.55 µg/mL).

On to `Cc1ccc(Cl)cc1NC(=O)c1cc(-c2ccc(F)c(O)c2)on1` [Compound 63, N-(5-Chloro-2-methylphenyl)-5-(4-fluoro-3-hydroxyphenyl)isoxazole-3-carboxamide], for which the CRC/CRC0 in [1] (setting [16]) was 15.21±1.26 and 15.2 −1.3.
